What was measured:
[1] = molecular target: Beta-secretase 1 (Homo sapiens, UniProt P56817); experiment: Inhibition of recombinant beta-secretase 1
[2] = Inhibition of beta-secretase in neuroblastoma cells assessed as inhibition of amyloid beta production; format: cell-based; conditions: Homo sapiens
How it was run: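 Cell-based assay in neuroblastoma cells. IC50 is reported as an average value.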

Sequence of Beta-secretase 1 (P56817 whole entry): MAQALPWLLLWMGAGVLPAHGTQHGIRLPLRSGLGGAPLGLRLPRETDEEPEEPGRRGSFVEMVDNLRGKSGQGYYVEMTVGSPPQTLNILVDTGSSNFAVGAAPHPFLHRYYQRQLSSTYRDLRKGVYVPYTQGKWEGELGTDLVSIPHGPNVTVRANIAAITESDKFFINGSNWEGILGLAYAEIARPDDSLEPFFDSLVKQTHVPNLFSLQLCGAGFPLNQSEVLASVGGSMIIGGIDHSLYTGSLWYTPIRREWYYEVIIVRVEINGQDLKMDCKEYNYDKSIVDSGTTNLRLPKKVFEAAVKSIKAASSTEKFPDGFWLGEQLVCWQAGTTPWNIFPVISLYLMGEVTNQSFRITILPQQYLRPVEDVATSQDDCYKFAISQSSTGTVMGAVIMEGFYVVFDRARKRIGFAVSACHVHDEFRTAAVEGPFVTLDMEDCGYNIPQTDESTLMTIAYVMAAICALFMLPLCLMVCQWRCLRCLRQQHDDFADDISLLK

Structure (SMILES) | Ki [1] [µM] | IC50 [2] [µM]
Cc1nc(CCN(C(=O)CC[C@@H](C2CCCCC2)N2Cc3cc(Oc4ccccc4)ccc3N=C2N)C2CCCCC2)cs1 | 0.106 | 
CN(C(=O)CC[C@@H](c1ccccc1)N1Cc2cc(Oc3ccccc3)ccc2N=C1N)C1CCCCC1 | 0.164 | 0.482
CN(C(=O)OC[C@@H](c1ccccc1)N1Cc2cc(Oc3ccccc3)ccc2N=C1N)C1CCCCC1 | 0.783 | 3.4
CN(C(=O)CC[C@@H]([C@H]1CCCOC1)N1Cc2cc(Oc3ccccc3)ccc2N=C1N)C1CCCCC1 | 0.122 | 
Cc1nc(CN(C(=O)OC[C@@H](C2CCCCC2)N2Cc3cc(Oc4ccccc4)ccc3N=C2N)C2CCCCC2)cs1 | 1.46 | 
CC(C)c1nc(CN(C(=O)CC[C@@H](C2CCCCC2)N2Cc3cc(Oc4ccccc4)ccc3N=C2N)C2CCCCC2)cs1 | 0.144 | 
CN(C(=O)CC[C@@H](C1CCCCC1)N1Cc2cc(Oc3ccccc3)ccc2N=C1N)C1CCCCC1 |  | 0.071
CN(C(=O)OC[C@@H](C1CCCOC1)N1Cc2cc(Oc3ccccc3)ccc2N=C1N)C1CCCCC1 (mixture of isomers) | 0.104 | 1.1

Further compounds by falling Ki [1], results first:

Ki [1] [µM] | IC50 [2] [µM] | Structure (SMILES)
0.104 |  | Cc1nc(C(C)N(C(=O)CC[C@@H](C2CCCCC2)N2Cc3cc(Oc4ccccc4)ccc3N=C2N)C2CCCCC2)cs1 (stereo partly drawn)
0.079 | 0.39 | Cc1nc(CN(C(=O)CC[C@@H](C2CCCCC2)N2Cc3cc(Oc4ccccc4)ccc3N=C2N)C2CCCCC2)cs1
0.06 |  | NC1=Nc2ccc(Oc3ccccc3)cc2CN1[C@@H](COC(=O)NC1CCCCC1)C1CCCCC1
0.039 | 0.051 | Cc1[nH]ncc1CN(C(=O)CC[C@@H](C1CCCCC1)N1Cc2cc(Oc3ccccc3)ccc2N=C1N)C1CCCCC1
0.0375 |  | CN(C(=O)OC[C@@H](C1CCCCC1)N1Cc2cc(Oc3ccccc3)ccc2N=C1N)C1CCCCC1
0.023 |  | NC1=Nc2ccc(Oc3ccccc3)cc2CN1[C@@H](CCC(=O)N(Cc1cn[nH]c1)C1CCCCC1)C1CCCCC1
0.013 | 0.021 | COCc1nc(CN(C(=O)CC[C@@H](C2CCCCC2)N2Cc3cc(Oc4ccccc4)ccc3N=C2N)C2CCCCC2)cs1
0.011 | 0.023 | Cn1cc(CN(C(=O)CC[C@@H](C2CCCCC2)N2Cc3cc(Oc4ccccc4)ccc3N=C2N)C2CCCCC2)cn1

Source: ChEMBL document CHEMBL2062429, “Structure-based design, synthesis, and biological evaluation of dihydroquinazoline-derived potent β-secretase inhibitors” (Bioorg Med Chem Lett, 2012)
